This is a sample that favours compounds with a hit; in the whole collection about 6.4% have one here.
Tb MetRS inh = Trypanosoma brucei MetRS inhibition. purified T. brucei MetRS, ATP depletion, Kinase-Glo luminescence. inhibition, % at 11.9 µM. actives 0.4% (n = 360,000);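 active means inhibition above a per-plate cutoff of the control wells' mean inhibition plus 3 SD, cut at about 5.5% in these data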;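 further: 0% = DMSO wells median and 100% = median of wells with control inhibitor compound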
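Material: T. brucei methionyl-tRNA synthetase, purified; reagent: substrates ATP, L-methionine and bulk Escherichia coli tRNA; dosing: 11.9 µM single point; timing: 15 min plus 2 h at 25 °C; detection: luminescence of leftover ATP; evaluation: % inhibition; control set: DMSO-only wells as low control; replicates: singlicate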
WT yeast gro inh = growth inhibition of WT yeast, mitochondrial fusion screen | mitochondrial fusion phenotypic screen, WT strain | inhibition, % at 10 µM | actives 2.1% (n = 190,000); in the data active means inhibition above about 58%; tested in S. cerevisiae
CHOP inh = CHOP inhibition in unfolded protein response. CHO-K1 CHOP-promoter luciferase, tunicamycin-induced, 15-18 h. inhibition, % at 10 µM. actives 3.8% (n = 220,000);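 active means compounds that reduced the stress-induced luciferase reporter signal by more than about 70% of percent inhibition, limit read from the data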;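 further: 0% = tunicamycin plus vehicle and 100% = wells without tunicamycin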
EBV gp42 block = EBV gp42 inhibition | inhibition, % (tested at 21.74 µM) | Fluorescence polarization binding assay, mP read-out | actives 0.42% (n = 220,000); in the data active means inhibition above about 50%
Target sequence (Q1HVG2 whole entry, looked up): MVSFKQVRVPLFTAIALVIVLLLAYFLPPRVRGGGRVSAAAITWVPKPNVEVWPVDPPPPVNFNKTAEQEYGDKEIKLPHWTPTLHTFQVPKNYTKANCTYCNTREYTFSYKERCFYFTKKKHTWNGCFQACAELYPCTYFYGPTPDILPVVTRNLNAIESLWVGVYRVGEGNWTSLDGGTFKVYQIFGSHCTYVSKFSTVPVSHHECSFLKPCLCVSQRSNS
MPTP block = permeability transition pore inhibition; isolated mouse mitochondria, Ca2+ swelling absorbance, 30 min; inhibition, % at 10 µM; actives 1.4% (n = 360,000);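 active means inhibition of 50% or more, scaled per plate between neutral and stimulator controls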;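 further: 0% = DMSO wells given calcium and 100% = 1 mM EGTA wells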
GRIN3A LBD mod = modulates the human NR3A ligand-binding domain; NR3A LBD differential scanning fluorimetry, Tm shift; 0% = protein alone, 100% = glycine-bound protein; Tm shift relative to glycine control, % at 25 µM; actives 2.5% (n = 340,000);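 active means melting temperature shift of at least 10% of the positive control shift, at one fixed dose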
Rh123 counter = Rhodamine 123 counter-screen of mitochondrial pore hits; isolated mitochondria, membrane potential, Rhodamine 123 fluorescence; shares compounds with MPTP block; inhibition, % at 10 µM; actives 78% (n = 5,000); in the data active means inhibition above about 22%;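 further: 0% = DMSO vehicle and 100% = positive control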
* hit, by the source's call; . = not tested or not shown.

SMILES	Tb MetRS inh	WT yeast gro inh	CHOP inh	EBV gp42 block	MPTP block	GRIN3A LBD mod	Rh123 counter
O=C(Nc1cc(Cl)ccc1O)c1snnc1-c1ccccc1	0	-17	82*	-6	94*	5	91*
O=C(OCCC1Oc2cccnc2NC1=O)c1ccc(Cl)cc1 (stereo not drawn)	0	0	14	-2	-1	-2	.
FC(F)(F)c1ccc(N2CCN(c3cc(-c4ccccc4)nc4ncnn34)CC2)nc1	-1	64*	74*	-3	92*	-2	48*
CC(C)C1Cc2c(sc3ncnc(NN)c23)CO1 (stereo not drawn)	-1	.	.	.	-1	-4	.
CSCCC(NC(=O)c1ccc(Cl)cc1)C(=O)NC(C)(C)C (stereo not drawn)	0	-20	31	-25	2	-6	.
Cc1ccc(OCCCCNC2CCCC(C)C2C)c(C)c1 (stereo not drawn)	0	63*	55	-9	60*	0	-1
COc1ccc(C)cc1NCc1cc(=O)oc2cc(-c3ccccc3)c(O)cc12	1	13	93*	1	94*	20*	57*
CCn1ccc(C(=O)NCc2ccc3c(c2)OCO3)n1	0	.	.	.	0	2	.
Cn1c(O)c(N=NC(=O)c2ccco2)c2ccccc21	-2	15	1	-8	9	-2	.
Cc1ccc2nc(-c3cccnc3)cc(C(=O)N3CCN(c4ccc([N+](=O)[O-])cc4)CC3)c2c1	0	2	8	-6	1	-3	.
C[C@H](CO)N1C[C@H](C)[C@H](CN(C)C(=O)Nc2ccc(F)cc2)Oc2c(NC(=O)c3ccc(-c4nccs4)cc3)cccc2C1=O	-1	.	.	.	-2	2	.
Cc1cccc2cc(/C=N/NC(=O)c3ccccc3O)c(Cl)nc12	0	31	26	26	91*	29*	80*
C/C(=N\NC(=S)NCc1ccccc1)c1ccc2c(c1)OCCO2	0	57	12	-3	-1	0	.
Cc1c(Cl)cccc1NC(=S)NCCC(c1ccccc1)c1ccccc1	0	78*	1	-8	62*	-7	87*
CCOC(=O)c1c(NC(=O)c2nn(CC)cc2Br)sc2c1CCCCC2	-1	8	6	-11	2	-5	.
O=C(/C=C/c1ccc(Cl)c([N+](=O)[O-])c1)Nc1ccc(N2CCCC2)c(Cl)c1	0	3	96*	-3	76*	17*	40*
N#Cc1ccc(COc2ccc(CCO)cc2-n2nc3ccccc3n2)cc1	0	-6	17	16	-1	2	.
CCn1c(=O)c(C(=O)CN2CCN(S(=O)(=O)c3ccccc3)CC2)c(N)n(Cc2ccccc2)c1=O	-1	-18	29	-2	-2	-3	.
O=C(Cc1ccc(S(=O)(=O)N2CCOCC2)s1)Nc1cc(C(F)(F)F)cc(C(F)(F)F)c1	0	.	.	.	69*	17*	78*
O=C(Nc1cccc(Cl)c1)NC1CCCCC1	0	25	10	-5	83*	-8	73*
Cc1ccc(CN2CCN(CC(=O)N/N=C/c3c[nH]c4ccccc34)CC2)cc1	1	-9	16	-17	0	1	.
COc1ccc(Nc2nc(N3CCCC3)c3ccccc3n2)cc1	-1	-19	57	-9	103*	-1	101*
S=C(NCc1ccc(Cl)cc1Cl)NC1CCCCC1	1	83*	62	-7	106*	32*	85*
Cc1ccc(/C(N)=N/OC(=O)COc2cccc3ccccc23)cc1	0	.	.	.	-1	.	.
O=C(Nc1ccc(F)cc1)Nc1cccnc1	-1	.	.	.	0	-3	.
O=C(Cn1c(=O)oc2ccccc21)Nc1ccc2c(c1)OCCO2	-1	54	18	-15	0	1	.
C=C(C)c1cccc(C(C)(C)NC(=O)Nc2ccc(C(C)=O)cc2)c1	1	17	22	-2	82*	-3	83*
Cc1ccc(NC(=O)NNC(=O)Cn2nc(-c3ccccc3)c(-c3ccccc3)c(C#N)c2=O)cc1	-1	-8	4	-19	1	1	.
COc1cc(/C=C/C=C2/CC/C(=C/C=C/c3ccc(O)c(OC)c3)C2=O)ccc1O	0	.	.	.	3	3	.
O=C(Nc1ccc(Cl)cc1)NC1CCCC1Cc1ccco1 (stereo not drawn)	-1	-53	-7	-9	103*	-3	88*
